Publication PMC6430656 (Cell chemical biology, 2018)
Where two headings read alike, the source gives them in different places.

Legend:
[1] = system: HuH7 cells; assay: HuH7 hepatoma cell viability; type: cell-based
[2] = molecular target: PfPK5 (Plasmodium falciparum, UniProt P61075); assay: KINOMEScan affinity for PfPK5; type: binding
[3] = system: P. berghei parasite load in HuH7 cells; assay: P. berghei liver stage parasite load in HuH7 cells; type: cell-based, Plasmodium berghei
How it was run: (§1)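 Hepatoma cells were seeded with test compound (0–100 μM) before infection with 3,000 P. berghei ANKA sporozoites: 15,000 cells/well for HepG2 and 8,000 for HuH7. For HepG2, compound was also added at 0 or 4 hpi. Parasite load was read by luciferase luminescence at 45 h and normalised to 1% DMSO. EC50 came from a variable-slope four-parameter fit, mean ± SEM of n ≥4.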

[4] = system: K63-linked ubiquitin in P. falciparum; type: cell-based, Plasmodium falciparum; details: for K63-linked protein ubiquitination (band intensities relative to DMSO): 30 μM, 24 hrs, ring stage P. falciparum 3D7
How it was run: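 P. falciparum 3D7 was cultured in RPMI/AlbuMAX II at pH 7.2, 37 °C, under 3% O2, and sorbitol-synchronised. Ring stages (10 h post-reinvasion; 10% parasitemia, 1% haematocrit) were treated 24 h with test compound (30 μM, or 0.001–100 μM) or ≤0.1% DMSO. Cells were saponin-lysed and sonicated, then blotted with anti-K63-linkage ubiquitin, with anti-K48 ubiquitin as control and actin as loading control. Total band intensity was quantified across 2–3 independent experiments.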

[5] = system: P. berghei EEFs in HuH7 cells; assay: Immunofluorescence analysis of P. berghei EEFs in HuH7 cells; type: cell-based, Plasmodium berghei
[6] = molecular target: PfCDPK1 (Plasmodium falciparum, UniProt P62344); assay: KINOMEScan affinity for PfCDPK1; type: binding
Sequence of PfCDPK1 (P62344 whole entry): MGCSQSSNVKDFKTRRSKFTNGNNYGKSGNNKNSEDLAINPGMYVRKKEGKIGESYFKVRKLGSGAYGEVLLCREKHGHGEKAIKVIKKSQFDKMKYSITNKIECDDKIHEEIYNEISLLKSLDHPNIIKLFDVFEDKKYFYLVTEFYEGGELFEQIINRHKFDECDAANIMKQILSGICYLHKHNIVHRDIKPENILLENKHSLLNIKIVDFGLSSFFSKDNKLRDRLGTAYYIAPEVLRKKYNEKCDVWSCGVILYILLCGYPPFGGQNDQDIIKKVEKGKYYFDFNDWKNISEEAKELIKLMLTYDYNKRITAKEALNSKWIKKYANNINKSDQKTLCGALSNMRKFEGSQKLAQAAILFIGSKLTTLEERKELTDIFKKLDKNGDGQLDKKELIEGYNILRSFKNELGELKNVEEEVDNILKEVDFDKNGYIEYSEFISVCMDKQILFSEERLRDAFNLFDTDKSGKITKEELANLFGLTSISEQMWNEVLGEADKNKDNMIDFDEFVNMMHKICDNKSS

[7] = molecular target: PfPK9 (Plasmodium falciparum, UniProt Q8IEG4); assay: ATP-competitive binding assay, GFP-PfPK9 on ATP-sepharose resin; details: for relative PfPK9 binding compared to negative DMSO control: takinib analog screen at 250 and 500 μM
[8] = system: HsTAK1; details: ref Totzke et al., 2017, cited from earlier work
[9] = Solubility; type: physicochemical
[10] = system: HsIRAK4; details: read-out: IC50 HsIRAK4; ref Totzke et al., 2017; cited from earlier work
[11] = system: HsIRAK1; details: read-out: IC50 HsIRAK1; ref Totzke et al., 2017; cited from earlier work
[12] = system: HepG2 cells; assay: HepG2 hepatoma cell viability; type: cell-based
How it was run: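 HepG2 cells (15,000/well) were seeded with test compound, then infected with 3,000 P. berghei ANKA sporozoites. Viability was measured after 45 h in the same wells as the parasite-load read-out, using a fluorescence protease-activity assay (an ATP luminescence assay is also described). Signal was normalised to 1% DMSO, and ≥50% loss of viability was the exclusion threshold.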

[13] = system: P. berghei parasite load in HepG2 cells; assay: P. berghei liver stage parasite load in HepG2 cells; type: cell-based; details: Plasmodium berghei, HepG2, read-out: EC50 P. berghei parasite load, HepG2 cells
How it was run: as §1

[14] = system: blood stage P. falciparum parasites; assay: Inhibition of blood stage P. falciparum parasites; type: cell-based, Plasmodium falciparum; details: 100 μM

Sequence of PfPK5 (P61075 whole entry): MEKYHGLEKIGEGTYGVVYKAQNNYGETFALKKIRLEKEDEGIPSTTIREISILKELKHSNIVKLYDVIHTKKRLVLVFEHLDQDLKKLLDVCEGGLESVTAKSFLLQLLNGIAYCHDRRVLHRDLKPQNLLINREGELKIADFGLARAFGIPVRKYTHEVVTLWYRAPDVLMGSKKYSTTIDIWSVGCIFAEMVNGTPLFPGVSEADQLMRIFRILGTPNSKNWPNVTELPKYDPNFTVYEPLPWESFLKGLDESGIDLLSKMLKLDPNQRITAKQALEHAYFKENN

CCCn1c(NC(=O)c2cccc(C(=O)O)c2)nc2ccccc21 [HS220]
change in HuH7 viability upon treatment [1]: no significant change | decrease of cell viability ([1]; HuH7, any concentration tested): ≤ 30% | Kd ([2]; read-out: Kd PfPK5, tested up to 30 μM, KINOMEScan): > 30 µM | EC50 ([3]; read-out: EC50 P. berghei parasite load, HuH7 cells): 43 ± 3.8 µM | K63-linked protein ubiquitination (band intensities relative to DMSO) [4]: decrease | number of EEFs ([5]; 30 μM, 0–48 hpi): did not change | EEF size ([5]; 30 μM, 0–48 hpi, vs DMSO): significantly increased | EEF size ([5]; 100 μM, 0–48 hpi): not affected | number of EEFs ([5]; 100 μM, 0–48 hpi): decreased | Kd ([6]; read-out: Kd PfCDPK1, tested up to 30 μM, KINOMEScan): > 30 µM | PfPK9 binding affinity, fold less potent than takinib ([7]; HS220 vs takinib): 8.9 fold | Kd ([7]; read-out: Kd(app) PfPK9 binding, converted from EC50, dose-response 0–500 μM): 4.1 ± 0.8 µM | relative PfPK9 binding compared to negative DMSO control [7]: > 3 fold | HsTAK1 inhibition, fold less potent than takinib ([8]; HS220 vs takinib): 160,000 fold | effect on HsTAK1 activity [8]: little or no effect

NC(=O)c1cccc(C(=O)Nc2nc3ccccc3s2)c1 [HS230]
solubility [9]: poor | relative PfPK9 binding compared to negative DMSO control [7]: > 3 fold | effect on HsTAK1 activity [8]: little or no effect

CCCn1/c(=N/C(=O)c2cccc(C(N)=O)c2)[nH]c2ccccc21 [takinib]
decrease of cell viability ([1]; HuH7, tested up to 200 μM): ≤ 40% | IC50 [10]: 0.12 µM | IC50 [11]: 0.39 µM | Kd [2]: > 30 µM | decrease of HepG2 viability ([12]; 30 μM, relative to DMSO): ≤ 50% | decrease of cell viability ([12]; HepG2, tested up to 200 μM): ≤ 40% | EC50 ([3]; Plasmodium berghei, Huh-7, read-out: EC50 P. berghei parasite load): 7.3 ± 0.99 µM | EC50 [13]: 6.7 ± 1.3 µM | K63-linked protein ubiquitination (band intensities relative to DMSO) [4]: decreased | K63-linked ubiquitin signal (total intensity of all bands) ([4]; 30 and 100 μM): significantly decreased | K48-linked ubiquitin signal (control) ([4]; dose-response 0.001–100 μM): no change | EEF size ([5]; 10 μM, 0–24, 24–48 and 0–48 hpi, vs DMSO): significantly increased | number of EEFs (infected cells) ([5]; 10 μM, all time periods): not affected | number of EEFs ([5]; 30 μM, 0–24 hpi or 0–48 hpi): decreased | EEF size ([5]; 30 μM, 0–24 hpi or 24–48 hpi): increased | Kd [6]: > 30 µM | inhibition of blood stage P. falciparum parasites [14]: inhibits | Kd [7]: 0.46 ± 0.1 µM | IC50 ([8]; read-out: IC50 HsTAK1): 0.0095 µM
